INS-1E rescue: preserves ATP levels in cytokine-treated INS-1E cells; INS-1E cytokine-induced death, ATP luminescence, 48 h; normalised: neutral wells 0, positive control 100; protection from cytokine-induced ATP loss, % at 10 µM; 20,000 compounds, 0.1% hits;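 active means mean replicate protection from cytokine-induced ATP loss at least 50% and at least 75% of replicates each reaching 50%; inconclusive means meets only one of the two criteria, mean or replicate share; inactive means fails both the mean and replicate share criteria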
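Material: INS-1E rat cells; Quantity: 8000 cells/well; Buffer or medium: phenol-red-free RPMI with 5% fetal bovine serum; Probe or stimulus: cytokine cocktail of IFN-γ, TNF-α and IL-1β; Compound dosing: single test concentration per compound, delivered by pin transfer; Incubation: 48 h co-treatment, 10 min post-lysis read; Signal: CellTiter-Glo luminescence.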
A1 apoptosis 2: blocks A1, raising caspase activity; MEF A1-2A-BIM cells, caspase-Glo luminescence, 3 h; percent of clofoctol response, DMSO zero; caspase activation, % (concentration not given with the values); 24,000 tested, under 10 active; AID 2465; in the data active means caspase activation above about 5.9%; inconclusive means no clear call, values can overlap the other calls; inactive means below about 2.2%
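Test system – A1-2A-BIM-expressing MEF cells · Input – 2500 cells/well · Medium – RPMI-1640 growth medium with 10% FBS · Compound dosing – 50 nL pinned compound · Timing – 3 h compound exposure at 37 °C · Technique – Caspase-Glo luminescence (DEVD substrate) · Evaluation – Caspase-3/7 activity from luminescence increase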
T cruzi HTS: inhibitors of intracellular Trypanosoma cruzi; intracellular Trypanosoma cruzi in host cells, plate reader; activity score (inhibition), % at 5.01 µM; 22,000 compounds, 4.9% hits; in the data active means activity score above about 55%; inconclusive means no clear call, values can overlap the other calls;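 further: parasites and compound incubated about four days before reading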
Large screens that a line does not name were inactive. Shown is part of a subset that was picked to be rich in hits.

C[C@H](CO)N1C[C@H](C)[C@H](CN(C)S(=O)(=O)c2ccc(F)cc2)Oc2ccc(NC(=O)CCC(F)(F)F)cc2CC1=O	none (no result: A1 apoptosis 2)
C[C@H]1CN([C@@H](C)CO)C(=O)c2cccc(NS(=O)(=O)c3ccc(Cl)cc3)c2O[C@H]1CN(C)Cc1ccc(Oc2ccccc2)cc1	none (no result: A1 apoptosis 2)
COc1ccc(S(=O)(=O)Nc2ccc3c(c2)CC(=O)N([C@H](C)CO)C[C@H](C)[C@H](CN(C)Cc2ccc(-c4ccccc4)cc2)O3)cc1	none
Cc1noc(C)c1NC(=O)N(C)C[C@H]1Oc2ccc(NC(=O)Cc3cn(C)c4ccccc34)cc2C(=O)N([C@H](C)CO)C[C@H]1C	none (no result: A1 apoptosis 2)
COc1ccc(S(=O)(=O)Nc2ccc3c(c2)CC(=O)N([C@@H](C)CO)C[C@H](C)[C@@H](CN(C)Cc2ccc(-c4ccccc4)cc2)O3)cc1	T cruzi HTS 73 (no result: A1 apoptosis 2)
C=CCNC(=O)[C@@H]1[C@H]2C(=O)O[C@H](c3ccccc3)[C@H](c3ccccc3)N2[C@H](c2ccc(O)cc2)[C@@]12C(=O)Nc1ccc(C#Cc3ccc(OC)cc3)cc12	none (no result: INS-1E rescue, T cruzi HTS)
COC(=O)C(CC#Cc1ccc2c(c1)[C@]1(C(=O)N2)[C@H](c2ccc(O)cc2)N2[C@H](c3ccccc3)[C@H](c3ccccc3)OC(=O)[C@H]2[C@@H]1C(N)=O)C(=O)OC	none (no result: INS-1E rescue, T cruzi HTS)
C[C@@H]1CN([C@H](C)CO)C(=O)c2cccc(NC(=O)Nc3ccc(C(F)(F)F)cc3)c2O[C@H]1CN(C)C(=O)Nc1cccc2ccccc12	none
C[C@H](CO)N1C[C@H](C)[C@H](CN(C)C(=O)NC2CCCC2)Oc2ncc(-c3cc4ccccc4o3)cc2C1=O	none (no result: INS-1E rescue)
C[C@@H]1CN([C@H](C)CO)C(=O)Cc2cc(NS(=O)(=O)c3ccc(F)cc3)ccc2O[C@@H]1CN(C)S(=O)(=O)c1ccc(Cl)cc1	T cruzi HTS 58 (no result: A1 apoptosis 2)
COc1ccc(NC(=O)Nc2ccc3c(c2)C(=O)N([C@H](C)CO)C[C@H](C)[C@@H](CN(C)C(=O)Nc2ccc(C(F)(F)F)cc2)OCCCC[C@@H](C)O3)cc1	T cruzi HTS 69 (no result: A1 apoptosis 2)
C[C@@H]1CN([C@H](C)CO)C(=O)c2cccc(NC(=O)Nc3cccc4ccccc34)c2O[C@H]1CN(C)C(=O)NC1CCCCC1	none
C[C@H]1CN([C@@H](C)CO)C(=O)c2cccc(NC(=O)c3ccc(-c4nccs4)cc3)c2O[C@@H]1CN(C)Cc1ccc(C(=O)Nc2ccccc2N)cc1	T cruzi HTS 75 (no result: A1 apoptosis 2)
C[C@@H]1CN([C@H](C)CO)C(=O)Cc2cc(NS(=O)(=O)c3cccs3)ccc2O[C@@H]1CN(C)S(=O)(=O)c1ccc(F)cc1	T cruzi HTS 60.3 (no result: A1 apoptosis 2)
C[C@@H]1CN([C@@H](C)CO)C(=O)Cc2cc(NC(=O)NC3CCCCC3)ccc2O[C@H]1CN(C)S(=O)(=O)c1ccc(F)cc1	none (no result: INS-1E rescue, T cruzi HTS)
O=C1O[C@H](c2ccccc2)[C@H](c2ccccc2)N2[C@H]1[C@@H](C(=O)N1CCN(c3ncccn3)CC1)[C@]1(C(=O)Nc3ccccc31)[C@H]2c1ccccc1OCCO	none (no result: INS-1E rescue, T cruzi HTS)
C[C@@H]1CN([C@@H](C)CO)C(=O)c2cc(NC(=O)Nc3ccc(C(F)(F)F)cc3)ccc2O[C@@H](C)CCCCO[C@@H]1CN(C)CC1CCCCC1	none (no result: INS-1E rescue, T cruzi HTS)
C[C@H](CO)N1C[C@H](C)[C@H](CN(C)S(=O)(=O)c2ccc(Cl)cc2)Oc2ccc(NS(=O)(=O)c3ccc(Cl)cc3)cc2C1=O	T cruzi HTS 64 (no result: INS-1E rescue)
C[C@@H]1CN([C@H](C)CO)C(=O)c2cccc(NC(=O)c3nc4ccccc4s3)c2O[C@@H]1CN(C)Cc1ccccc1	none
C[C@@H]1CN([C@H](C)CO)C(=O)c2cc(N(C)C)ccc2O[C@H]1CN(C)Cc1ccc(C(=O)Nc2ccccc2N)cc1	T cruzi HTS 63 (no result: A1 apoptosis 2)
C[C@H]1CN([C@@H](C)CO)C(=O)c2cccc(NC(=O)c3ccc(-c4nccs4)cc3)c2O[C@H]1CN(C)C(=O)Nc1ccc(C(F)(F)F)cc1	none (no result: A1 apoptosis 2)
C[C@H](CO)N1C[C@H](C)[C@H](CN(C)S(=O)(=O)c2ccc(C#N)cc2)Oc2ncc(C#CCN(C)C)cc2C1=O	none (no result: A1 apoptosis 2)
Cc1ccc(S(=O)(=O)N(C)C[C@H]2Oc3ccc(NS(=O)(=O)c4ccc(F)cc4)cc3C(=O)N([C@H](C)CO)C[C@@H]2C)cc1	none (no result: A1 apoptosis 2)
C[C@H](CO)N1C[C@H](C)[C@H](CN(C)C(=O)Nc2ccc(C(F)(F)F)cc2)Oc2c(NC(=O)NC3CCCCC3)cccc2C1=O	T cruzi HTS 75
C[C@@H]1CN([C@H](C)CO)C(=O)c2cccc(NC(=O)Nc3cccc4ccccc34)c2O[C@@H]1CN(C)C(=O)Nc1ccc(C(F)(F)F)cc1	T cruzi HTS 65
CC(C)NC(=O)Nc1ccc2c(c1)C(=O)N([C@@H](C)CO)C[C@@H](C)[C@@H](CN(C)Cc1ccc(C(=O)O)cc1)O2	none
COC(=O)CCCCCCC(=O)N/N=C/c1cccc(B(O)O)c1	none

High-throughput results from PubChem.
